“Also recorded” adds a separate entry of the source. Like-named read-outs stand apart in the source and are kept apart here.

Broadly, the IC50 is the midpoint of a concentration-inhibition curve. A lower IC50 goes with higher potency. As a reminder, the Ki is the equilibrium dissociation constant of an inhibitor or competing ligand from its target. A low value points to higher affinity.

Test [1] concerns the target T1, α-glucosidase (Saccharomyces cerevisiae, UniProt P53341). As to conditions: reported in the literature; cited from earlier work.
For test [2], the target named is α-glucosidase (Saccharomyces cerevisiae, EC 3.2.1.20) (Saccharomyces cerevisiae, UniProt P53341). In words: Assay of α-glucosidase inhibitory activity. Format: biochemical. As to conditions: for inhibitory effect on α-glucosidase (in words): 1-deoxynojirimycin as control.
Chain of α-glucosidase (Saccharomyces cerevisiae, EC 3.2.1.20) (P53341 whole entry): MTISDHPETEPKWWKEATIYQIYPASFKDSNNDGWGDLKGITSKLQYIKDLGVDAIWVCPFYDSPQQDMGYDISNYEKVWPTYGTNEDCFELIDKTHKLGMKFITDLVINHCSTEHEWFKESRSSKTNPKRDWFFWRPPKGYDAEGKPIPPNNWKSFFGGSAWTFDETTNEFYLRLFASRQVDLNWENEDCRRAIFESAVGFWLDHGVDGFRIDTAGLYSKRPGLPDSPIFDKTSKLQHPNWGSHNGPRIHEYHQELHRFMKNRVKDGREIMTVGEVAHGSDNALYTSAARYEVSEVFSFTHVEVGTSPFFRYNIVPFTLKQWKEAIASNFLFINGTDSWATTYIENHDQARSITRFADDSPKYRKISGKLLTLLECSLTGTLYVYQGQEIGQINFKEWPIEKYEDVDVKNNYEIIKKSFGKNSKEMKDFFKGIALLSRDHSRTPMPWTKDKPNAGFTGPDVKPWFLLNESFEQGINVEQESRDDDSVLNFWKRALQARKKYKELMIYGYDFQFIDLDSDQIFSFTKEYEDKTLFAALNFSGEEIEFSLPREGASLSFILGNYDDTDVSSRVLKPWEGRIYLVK
Test [3] concerns the target T1, α-glucosidase. Briefly: Inhibitory kinetic analysis. The class given is biochemical.
The target in test [4] is T1, α-glucosidase. Briefly: Fluorescence quenching and UV-Vis absorption spectra of α-glucosidase. The class given is binding. To be noted: Stern–Volmer analysis and UV-Vis absorption spectra at 298 K. A digest of the protocol: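 Tryptophan fluorescence was excited at 280 nm and emission recorded at 300–500 nm. Test compound (0–8.0 × 10−5 mol L−1) was added to α-glucosidase (1 U mL−1) and incubated 30 s at 298 K before reading. Data were fitted to the Stern–Volmer equation F0/F = 1 + Kqτ0[Q], with τ0 = 6.2 ns. The same method was run at 273, 298 and 310 K for thermodynamic parameters. UV-Vis spectra (200–600 nm) were taken of enzyme (1.0 × 10−5 mol L−1) with compound at 0–9.0 × 10−5 mol L−1.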

T1 sequence (P53341 whole entry): as above

Turning to `OC[C@H]1NC[C@H](O)[C@@H](O)[C@@H]1O` [1-Deoxynojirimycin], the “reversibility of α-glucosidase inhibition” value in test [1] is recorded as “reversibly inhibit”.

`O=c1cc(-c2ccccc2)oc2cc(OCCCCCN3C[C@H](O)[C@@H](O)[C@H](O)[C@H]3CO)cc(O)c12` [compound 4, 5-Hydroxy-2-phenyl-7-((5-((2R,3R,4R,5S)-3,4,5-trihydroxy-2-(hydroxymeth-yl)-piperidin-1-yl)pentyl)oxy)-4H-chromen-4-one] came in with an IC50 in test [2] above 100 µM.

As to `O=c1cc(-c2ccccc2)oc2cc(OCCCCCCCCN3C[C@H](O)[C@@H](O)[C@H](O)[C@H]3CO)cc(O)c12` [compound 5, 5-Hydroxy-2-phenyl-7-((8-((2R,3R,4R,5S)-3,4,5-trihydroxy-2-(hydroxymeth-yl)-piperidin-1-yl)octyl)oxy)-4H-chromen-4-one], in test [2], the IC50 came out at 5.56 ± 0.24 µM and the “inhibitory effect on α-glucosidase (in words)” value is reported as “superior inhibition effects compared to 1-deoxynojirimycin”.

Turning to `O=c1cc(-c2ccccc2)oc2cc(OCCCCCCCCCCCN3C[C@H](O)[C@@H](O)[C@H](O)[C@H]3CO)cc(O)c12` [compound 6, 5-Hydroxy-2-phenyl-7-((11-((2R,3R,4R,5S)-3,4,5-trihydroxy-2-(hydroxymethyl)-piperidin-1-yl)undecyl)oxy)-4H-chromen-4-one], the Ki in test [3] was 0.21 µM. Also, the “reversibility of α-glucosidase inhibition” value in test [3] (0.0, 0.5, 1.0 μM of compound, varying enzyme concentration) is “reversible”. In addition, the inhibition type entry in test [3] (Lineweaver–Burk plot) is “mixed competitive; also recorded: mixed-type inhibitor; also recorded: mixed competition type”. In test [4], the fluorescence quenching mechanism entry is “static fluorescence quenching”. Also, in test [2], the midpoint of inhibition, the IC50, lay at 0.51 ± 0.02 µM and the “inhibitory effect on α-glucosidase (in words)” value was “superior inhibition effects compared to 1-deoxynojirimycin”. In test [2] (ratio of IC50 values), the “α-glucosidase inhibitory activity, fold higher than 1-deoxynojirimycin” value is “up to 16 fold”.

(Values after article PMC9044198 (RSC Advances, 2021).)
